Values belong to the compound of their own block, whether it stands above or below them. Active and inactive are the calls of the source. No cut-off for these calls is given here.
How the values were obtained:
[1] = biological target: Histamine H3 receptor (Rattus norvegicus, UniProt Q9QYN8); assay: Displacement of [3H]N-alpha-methylhistamine from rat histamine H3 receptor expressed in CHO cells; assay type: cell-based
[2] = biological target: T1, Histamine H3 receptor (Homo sapiens, UniProt Q9Y5N1); assay: Displacement of [3H]N-alpha-methylhistamine from human histamine H3 receptor expressed in CHO cells; assay type: cell-based
T1 sequence (Q9Y5N1 whole entry): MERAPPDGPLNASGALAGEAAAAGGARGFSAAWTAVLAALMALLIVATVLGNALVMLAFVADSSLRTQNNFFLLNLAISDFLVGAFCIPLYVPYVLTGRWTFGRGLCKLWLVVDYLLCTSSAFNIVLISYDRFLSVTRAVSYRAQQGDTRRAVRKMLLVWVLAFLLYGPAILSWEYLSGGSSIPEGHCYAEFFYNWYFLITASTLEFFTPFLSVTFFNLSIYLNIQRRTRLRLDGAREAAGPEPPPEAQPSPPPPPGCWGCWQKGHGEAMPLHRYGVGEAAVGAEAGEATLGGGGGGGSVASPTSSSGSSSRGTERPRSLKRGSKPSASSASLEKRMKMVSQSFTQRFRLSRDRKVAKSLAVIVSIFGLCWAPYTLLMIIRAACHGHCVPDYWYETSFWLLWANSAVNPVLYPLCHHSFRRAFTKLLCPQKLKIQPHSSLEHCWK

[3] = Volume of distribution in rat at 1 mg/kg, iv; assay type: ADME, organism-based; set-up: dose 1 mg/kg, route intravenous; settings: in vivo
Outline: (§1)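 Rat PK study, dosed 1 mg/kg iv plus 10 or 5 mg/kg po. iv vehicle 3% DMSO, 30% solutol, 67% phosphate buffered saline; oral vehicle 50% Tween 80, 40% propylene carbonate, 10% propylene glycol.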

[4] = AUC in rat at 10 mg/kg, po; assay type: ADME, organism-based; set-up: dose 10 mg/kg, route oral; settings: plasma; outline: as §1
[5] = Ratio of drug level in brain to plasma in rat at 10 mg/kg, ip after 6 hrs; assay type: ADME, organism-based; set-up: dose 10 mg/kg, route intraperitoneal; settings: read-out: BPR
Outline: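 Brain and plasma levels measured in rat 6 h after a 10 mg/kg ip dose; value is brain/plasma ratio.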

[6] = Tmax in rat at 10 mg/kg, po; assay type: ADME, organism-based; set-up: dose 10 mg/kg, route oral; settings: in vivo; outline: as §1
[7] = Cmax in rat at 10 mg/kg, po; assay type: ADME, organism-based; set-up: dose 10 mg/kg, route oral; settings: in vivo; outline: as §1
[8] = biological target: Voltage-gated inwardly rectifying potassium channel KCNH2 (Homo sapiens, UniProt Q12809); assay: Inhibition of human ERG by patch clamp assay
Sequence of Voltage-gated inwardly rectifying potassium channel KCNH2 (Q12809 whole entry): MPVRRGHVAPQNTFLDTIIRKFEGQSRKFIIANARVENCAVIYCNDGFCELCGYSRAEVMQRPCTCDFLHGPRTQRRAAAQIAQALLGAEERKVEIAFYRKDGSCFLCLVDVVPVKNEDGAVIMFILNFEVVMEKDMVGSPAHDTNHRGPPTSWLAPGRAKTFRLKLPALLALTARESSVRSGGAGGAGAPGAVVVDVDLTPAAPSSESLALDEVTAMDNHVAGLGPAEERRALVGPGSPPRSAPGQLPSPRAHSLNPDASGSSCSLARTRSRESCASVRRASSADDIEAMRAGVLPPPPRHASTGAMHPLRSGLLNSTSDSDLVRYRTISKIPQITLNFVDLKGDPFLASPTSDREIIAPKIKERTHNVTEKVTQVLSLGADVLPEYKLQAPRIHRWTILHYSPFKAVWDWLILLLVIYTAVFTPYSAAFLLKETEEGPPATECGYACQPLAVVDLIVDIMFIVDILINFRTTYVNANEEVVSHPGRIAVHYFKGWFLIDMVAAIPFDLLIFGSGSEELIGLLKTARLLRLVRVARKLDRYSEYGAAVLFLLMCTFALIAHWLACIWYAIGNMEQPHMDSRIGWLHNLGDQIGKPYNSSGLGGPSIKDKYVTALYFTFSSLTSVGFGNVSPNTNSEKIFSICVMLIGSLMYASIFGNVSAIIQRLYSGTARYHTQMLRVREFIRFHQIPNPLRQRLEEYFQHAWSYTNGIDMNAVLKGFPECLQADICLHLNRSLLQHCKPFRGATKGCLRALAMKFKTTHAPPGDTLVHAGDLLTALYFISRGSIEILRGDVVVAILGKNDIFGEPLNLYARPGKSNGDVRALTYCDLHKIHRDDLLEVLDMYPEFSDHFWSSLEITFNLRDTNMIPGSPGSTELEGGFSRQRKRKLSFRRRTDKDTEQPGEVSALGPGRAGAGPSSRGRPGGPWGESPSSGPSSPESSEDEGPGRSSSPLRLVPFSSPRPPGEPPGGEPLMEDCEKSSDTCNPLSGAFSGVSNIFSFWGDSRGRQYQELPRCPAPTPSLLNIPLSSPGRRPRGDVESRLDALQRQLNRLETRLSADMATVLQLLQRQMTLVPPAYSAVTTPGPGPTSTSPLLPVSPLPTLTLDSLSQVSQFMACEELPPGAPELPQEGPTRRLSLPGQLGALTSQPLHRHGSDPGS

[9] = Oral bioavailability in rat; assay type: ADME, organism-based; settings: in vivo; outline: as §1
[10] = biological target: T1, Histamine H3 receptor; assay: Inverse agonist activity at human histamine H3 histamine receptor by [35S]GTPgammaS binding assay; assay type: functional
Outline: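 Functional assay measuring [35S]GTPγS binding at the human H3 receptor. Inverse agonist potency is reported as an EC50.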

[11] = Inhibition of alpha-adrenergic receptor at 10 uM
Outline: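 Broad panel of 101 GPCRs, ion channels and enzymes; percent inhibition at 10 µM.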

[12] = Plasma protein binding in human; assay type: ADME, cell-free; settings: read-out: PPB (converted)
Outline: (§2)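 In vitro binding to plasma proteins of rat, dog and human; percent bound.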

[13] = tested on: Rattus norvegicus; assay: Wake promoting activity in Sprague-Dawley rat EEG/EMG sleep-wake model assessed as slow-wave sleep onset time at 3 mg/kg, ip after 4 hrs (reference value: 34.9 +/- 5.1 mins); assay type: functional; settings: route intraperitoneal
Outline: (§3)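 Male Sprague Dawley rats surgically implanted for chronic EEG and EMG recording; test agent given ip, vehicle group as control; n = 6-7/group. […] Mean + SEM; Dunnett's test versus vehicle.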

[14] = tested on: Salmonella typhimurium; assay: Genotoxicity against Salmonella Typhimurium TA1537 by Ames test in the presence of rat liver S9 fraction; assay type: toxicity, organism-based; settings: salmonella enterica subsp. enterica serovar typhimurium
[15] = Half life in dog liver microsomes; assay type: ADME, Canis lupus familiaris, Microsome
Outline: (§4)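 Stability in liver microsomes from rat, dog or human; half-life (min) determined.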

[16] = tested on: Rattus norvegicus; assay: Wake promoting activity in Sprague-Dawley rat EEG/EMG sleep-wake model assessed as increase in wake time at 10 mg/kg, ip after 4 hrs; assay type: functional; settings: route intraperitoneal
Outline: (§5)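 Male Sprague Dawley rats surgically implanted for chronic EEG/EMG recording; ip dosing during normal quiet period; cumulative wake time over 4 h post dose vs vehicle; n = 6-7/group, mean + SEM, Dunnett's test vs vehicle.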

[17] = tested on: Salmonella typhimurium; assay: Genotoxicity against Salmonella Typhimurium TA100 by Ames test in the presence of rat liver S9 fraction; assay type: toxicity, organism-based; settings: salmonella enterica subsp. enterica serovar typhimurium
[18] = Plasma protein binding in dog; assay type: ADME, cell-free, Canis lupus familiaris; settings: read-out: PPB (converted); outline: as §2
[19] = tested on: Rattus norvegicus; assay: Wake promoting activity in Sprague-Dawley rat EEG/EMG sleep-wake model assessed as increase in wake time at 30 mg/kg, ip after 4 hrs relative to control; assay type: functional; settings: route intraperitoneal; outline: as §3
[20] = tested on: Salmonella typhimurium; assay: Genotoxicity against Salmonella Typhimurium TA102 by Ames test in the presence of rat liver S9 fraction; assay type: toxicity, organism-based; settings: salmonella enterica subsp. enterica serovar typhimurium
[21] = Aqueous solubility of the compound at pH 7.4; assay type: physicochemical; settings: buffer
Outline: (§6)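 Water solubility measured at pH 2 and at pH 7.4, in […].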

[22] = Clearance in rat at 1 mg/kg, iv; assay type: ADME, organism-based; set-up: dose 1 mg/kg, route intravenous; settings: in vivo; outline: as §1
[23] = tested on: Salmonella typhimurium; assay: Genotoxicity against Salmonella Typhimurium TA1535 by Ames test in the presence of rat liver S9 fraction; assay type: toxicity, organism-based; settings: salmonella enterica subsp. enterica serovar typhimurium
[24] = Half life in human liver microsomes; assay type: ADME, Microsome; outline: as §4
[25] = Plasma protein binding in rat; assay type: ADME, cell-free; settings: read-out: PPB (converted); outline: as §2
[26] = Aqueous solubility of the compound at pH 2; assay type: physicochemical; settings: buffer; outline: as §6
[27] = tested on: Rattus norvegicus; assay: Wake promoting activity in Sprague-Dawley rat EEG/EMG sleep-wake model assessed as maximum cumulative wake time at 30 mg/kg, ip at 6 hrs; assay type: functional; settings: route intraperitoneal
[28] = Genotoxicity against mouse lymphocytes by micronuclei test in the absence of rat liver S9 fraction; assay type: toxicity, cell-based; settings: lymphocyte
[29] = tested on: Salmonella typhimurium; assay: Genotoxicity against Salmonella Typhimurium TA98 by Ames test in the absence of rat liver S9 fraction; assay type: toxicity, organism-based; settings: salmonella enterica subsp. enterica serovar typhimurium
[30] = biological target: Histamine H4 receptor (Homo sapiens) (UniProt Q9H3N8); assay: Inhibition of human histamine H4 receptor at 10 uM
Outline: (§7)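 Selectivity screen against human H1, H2 and H4 receptors; percent inhibition at 10 µM.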

[31] = Genotoxicity against mouse lymphocytes by micronuclei test in the presence of rat liver S9 fraction; assay type: toxicity, Lymphocyte
[32] = Half life in rat at 1 mg/kg, iv; assay type: ADME, organism-based; set-up: dose 1 mg/kg, route intravenous; settings: in vivo; outline: as §1
[33] = Apparent permeability of the compound across human Caco2 cells; assay type: ADME, cell-based; settings: Caco-2
Outline: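 Caco-2 monolayer permeability; apparent permeability (Papp, cm/s) reported.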

[34] = tested on: Rattus norvegicus; assay: Wake promoting activity in Sprague-Dawley rat EEG/EMG sleep-wake model assessed as maximum cumulative wake time at 30 mg/kg, ip up to 17 hrs; assay type: functional, organism-based; set-up: dose 30 mg/kg
[35] = tested on: Rattus norvegicus; assay: Toxicity in Sprague-Dawley rat assessed as hypersomnolence at 1 to 30 mg/kg, ip after 4 hrs; assay type: organism-based; set-up: dose 1-30 mg/kg, route intraperitoneal; settings: in vivo
[36] = Oral bioavailability in rat at 10 mg/kg; assay type: ADME, organism-based; settings: in vivo; outline: as §1
[37] = Inhibition of cytochrome P450; assay type: ADME
Outline: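 CYP inhibition assessed against 5 CYP isoforms; IC50 determined.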

[38] = tested on: Salmonella typhimurium; assay: Genotoxicity against Salmonella Typhimurium TA1535 by Ames test in the absence of rat liver S9 fraction; assay type: toxicity, organism-based; settings: salmonella enterica subsp. enterica serovar typhimurium
[39] = tested on: Salmonella typhimurium; assay: Genotoxicity against Salmonella Typhimurium TA1537 by Ames test in the absence of rat liver S9 fraction; assay type: toxicity, organism-based; settings: salmonella enterica subsp. enterica serovar typhimurium
[40] = tested on: Rattus norvegicus; assay: Inhibition of RAMH-induced water drinking in ip dosed rat dipsogenia model; assay type: functional
Outline: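 Rat dipsogenia model: water drinking induced by H3 agonist R-alpha-methylhistamine; test article given ip beforehand; inhibition of drinking measured and ED50 (mg/kg) derived.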

[41] = biological target: Histamine H1 receptor (Homo sapiens) (UniProt P35367); assay: Inhibition of human histamine H1 receptor at 10 uM; outline: as §7
Sequence of Histamine H1 receptor (Homo sapiens) (P35367 whole entry): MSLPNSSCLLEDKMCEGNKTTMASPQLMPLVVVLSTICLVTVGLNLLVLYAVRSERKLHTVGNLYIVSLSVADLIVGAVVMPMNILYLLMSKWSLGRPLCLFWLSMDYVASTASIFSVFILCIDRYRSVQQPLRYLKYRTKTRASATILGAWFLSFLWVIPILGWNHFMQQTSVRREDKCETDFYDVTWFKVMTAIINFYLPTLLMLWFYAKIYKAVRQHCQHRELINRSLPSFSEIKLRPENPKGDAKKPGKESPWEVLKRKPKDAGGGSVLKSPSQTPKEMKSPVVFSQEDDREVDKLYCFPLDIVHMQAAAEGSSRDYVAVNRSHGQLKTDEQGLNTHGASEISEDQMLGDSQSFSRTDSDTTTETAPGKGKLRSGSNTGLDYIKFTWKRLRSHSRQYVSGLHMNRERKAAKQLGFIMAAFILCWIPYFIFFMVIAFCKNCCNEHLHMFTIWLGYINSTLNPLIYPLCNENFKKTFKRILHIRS

[42] = tested on: Salmonella typhimurium; assay: Genotoxicity against Salmonella Typhimurium TA102 by Ames test in the absence of rat liver S9 fraction; assay type: toxicity, organism-based; settings: salmonella enterica subsp. enterica serovar typhimurium
[43] = tested on: Salmonella typhimurium; assay: Genotoxicity against Salmonella Typhimurium TA98 by Ames test in the presence of rat liver S9 fraction; assay type: toxicity, organism-based; settings: salmonella enterica subsp. enterica serovar typhimurium
[44] = tested on: Salmonella typhimurium; assay: Genotoxicity against Salmonella Typhimurium TA100 by Ames test in the absence of rat liver S9 fraction; assay type: toxicity, organism-based; settings: salmonella enterica subsp. enterica serovar typhimurium
[45] = tested on: Rattus norvegicus; assay: Wake promoting activity in Sprague-Dawley rat EEG/EMG sleep-wake model assessed as slow-wave sleep onset time at 1 mg/kg, ip after 4 hrs (reference value: 34.9 +/- 5.1 mins); assay type: functional; settings: route intraperitoneal; outline: as §3
[46] = tested on: Rattus norvegicus; assay: Wake promoting activity in Sprague-Dawley rat EEG/EMG sleep-wake model assessed as increase in wake time at 30 mg/kg, ip after 4 hrs; assay type: functional; settings: route intraperitoneal; outline: as §5
[47] = biological target: Histamine H2 receptor (Homo sapiens) (UniProt P25021); assay: Inhibition of human histamine H2 receptor at 10 uM; outline: as §7
Sequence of Histamine H2 receptor (Homo sapiens) (P25021 whole entry): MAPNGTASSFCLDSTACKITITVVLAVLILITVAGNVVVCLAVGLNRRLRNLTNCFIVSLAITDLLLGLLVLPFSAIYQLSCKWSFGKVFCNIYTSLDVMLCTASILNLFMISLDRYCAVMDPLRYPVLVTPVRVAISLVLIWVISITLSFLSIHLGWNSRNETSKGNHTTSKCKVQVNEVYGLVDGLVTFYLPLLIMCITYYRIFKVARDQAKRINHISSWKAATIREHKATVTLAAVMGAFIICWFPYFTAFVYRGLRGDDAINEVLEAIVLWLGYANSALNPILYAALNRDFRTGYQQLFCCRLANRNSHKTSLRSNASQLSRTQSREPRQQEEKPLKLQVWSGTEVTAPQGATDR

[48] = Half life in rat liver microsomes; assay type: ADME, Microsome; outline: as §4
[49] = Cmax in po dosed rat; assay type: ADME, organism-based; set-up: route oral; settings: in vivo
[50] = tested on: Rattus norvegicus; assay: AUC in po dosed rat assessed as 5-[4-(1-cyclobutyl-piperidin-4-yloxy)-phenyl]-6-methyl-2H-pyridazin-3-one level; assay type: ADME, organism-based, Plasma; settings: in vivo
[51] = AUC in po dosed rat; assay type: ADME, organism-based; settings: plasma
[52] = tested on: Rattus norvegicus; assay: Cmax in po dosed rat assessed as 5-[4-(1-cyclobutyl-piperidin-4-yloxy)-phenyl]-6-methyl-2H-pyridazin-3-one level; assay type: ADME, organism-based; set-up: route oral; settings: in vivo

Sequence of Histamine H3 receptor (Rattus norvegicus, UniProt Q9QYN8) (Q9QYN8 whole entry): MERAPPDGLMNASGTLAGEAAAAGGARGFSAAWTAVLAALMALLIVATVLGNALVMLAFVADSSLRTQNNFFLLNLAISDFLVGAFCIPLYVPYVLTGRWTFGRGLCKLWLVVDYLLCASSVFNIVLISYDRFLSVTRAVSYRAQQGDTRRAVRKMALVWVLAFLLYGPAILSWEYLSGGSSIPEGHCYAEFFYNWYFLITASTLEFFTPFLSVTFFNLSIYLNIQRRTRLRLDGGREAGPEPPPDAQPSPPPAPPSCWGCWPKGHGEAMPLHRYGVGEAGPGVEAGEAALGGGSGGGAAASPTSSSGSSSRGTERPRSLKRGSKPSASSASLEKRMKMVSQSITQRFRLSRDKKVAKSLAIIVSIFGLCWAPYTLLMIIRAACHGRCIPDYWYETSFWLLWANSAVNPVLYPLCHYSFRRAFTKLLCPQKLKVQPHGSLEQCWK

Structure (SMILES): O=c1cc(-c2ccc(OC3CCN(C4CCC4)CC3)nc2)cn[nH]1
Ki [1]: 20 nM
Ki [2]: 14 nM

Structure (SMILES): C[C@@H]1CCCN1CCCOc1ccc(-c2cn[nH]c(=O)c2)cc1
Vd [3]: 0.8 L/kg
AUC [4]: 4210 ng·h/mL
Ki [1]: 8.5 nM
Kp at 6 h [5]: 1.8
Ki [2]: 2.8 nM
Tmax [6]: 120 min
Cmax [7]: 446 ng/mL

Further lines, with some results ahead:

Ki [1]: 2 nM
bioavailability [9]: 21%
Ki [2]: 2 nM
Structure (SMILES): O=c1cc(-c2ccc(OC3CCN(C4CCC4)CC3)cc2)cn[nH]1
IC50 [8]: 2000 nM

EC50 [10]: 1.1 nM
inhibition [11]: > 50%
fraction unbound [12]: 0.42
half-life [15]: > 40 min
Vd [3]: 3.4 L/kg
fraction unbound [18]: 0.57
solubility [21]: > 140 µg/mL
clearance [22]: 25 mL/min/kg
half-life [24]: > 40 min
AUC [4]: 4870 ng·h/mL
fraction unbound [25]: 0.46
Ki [1]: 6 nM
solubility [26]: > 140 µg/mL
inhibition [30]: < 20%
half-life [32]: 90 min
Papp [33]: 14.9 ×10⁻⁶ cm/s
bioavailability [36]: 68%
IC50 [37]: > 30000 nM
inhibition [41]: < 20%
Kp at 6 h [5]: 2.3
Ki [2]: 5 nM
Tmax [6]: 60 min
inhibition [47]: < 20%
half-life [48]: > 40 min
Cmax [7]: 673 ng/mL
Structure (SMILES): Cc1n[nH]c(=O)cc1-c1ccc(OC2CCN(C3CCC3)CC2)cc1
Time [13]: 45 min
Activity [14]: Non-toxic
Time [16]: 167 min
IC50 [8]: 7000 nM
Activity [17]: Non-toxic
Activity [19]: 178%
Activity [20]: Non-toxic
Activity [23]: Non-toxic
Time [27]: 163 min
Activity [28]: Non-toxic
Activity [29]: Non-toxic
Activity [31]: Non-toxic
Activity [34]: Active
Activity [35]: Non-toxic
Activity [38]: Non-toxic
Activity [39]: Non-toxic
ED50 [40]: 0.02 mg/kg
Activity [42]: Non-toxic
Activity [43]: Non-toxic
Activity [44]: Non-toxic
Time [45]: 35.3 min
Time [46]: 226 min

half-life [15]: > 40 min
half-life [24]: > 40 min
Cmax [49]: 73 ng/mL
Ki [1]: 13 nM
AUC [50]: 152 ng·h/mL
bioavailability [9]: 6%
IC50 [37]: > 30000 nM
AUC [51]: 370 ng·h/mL
Cmax [52]: 34 ng/mL
Ki [2]: 15 nM
half-life [48]: > 40 min
Structure (SMILES): CC1=NNC(=O)CC1c1ccc(OC2CCN(C3CCC3)CC2)cc1 (stereo unspecified)

— ChEMBL document CHEMBL1944524, “Synthesis and structure-activity relationship of 5-pyridazin-3-one phenoxypiperidines as potent, selective histamine H(3) receptor inverse agonists” (Bioorg Med Chem Lett, 2012)
